{
  "source": "paper PMC3990230",
  "about": "(Journal of medicinal chemistry, 2010)",
  "key": {"IKK": {"test_system": "IKK", "assay_type": "cell-based, Human", "conditions": "A549 cells, TNFα induced, Western blot", "in_short": "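A549 cells were pretreated with test compound at varying concentrations (4 hr), then stimulated with TNFα. Phosphorylation read-out: lysates taken at 7 min, probed anti-pS32-IκB, stripped and re-probed for total IκB. Stability read-out: TNFα 10 ng/ml for 20 min, total IκB only. NP-40 lysis (pH 7.4, phosphatase/protease inhibitors), 12.5% SDS-PAGE, nitrocellulose, 5% milk/TBS-T block, primary antibody ≥2 hr.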"}, "recombinant IKKβ": {"target": "T1, recombinant IKKβ (Homo sapiens, UniProt O14920)", "T1 sequence (O14920 1-756)": "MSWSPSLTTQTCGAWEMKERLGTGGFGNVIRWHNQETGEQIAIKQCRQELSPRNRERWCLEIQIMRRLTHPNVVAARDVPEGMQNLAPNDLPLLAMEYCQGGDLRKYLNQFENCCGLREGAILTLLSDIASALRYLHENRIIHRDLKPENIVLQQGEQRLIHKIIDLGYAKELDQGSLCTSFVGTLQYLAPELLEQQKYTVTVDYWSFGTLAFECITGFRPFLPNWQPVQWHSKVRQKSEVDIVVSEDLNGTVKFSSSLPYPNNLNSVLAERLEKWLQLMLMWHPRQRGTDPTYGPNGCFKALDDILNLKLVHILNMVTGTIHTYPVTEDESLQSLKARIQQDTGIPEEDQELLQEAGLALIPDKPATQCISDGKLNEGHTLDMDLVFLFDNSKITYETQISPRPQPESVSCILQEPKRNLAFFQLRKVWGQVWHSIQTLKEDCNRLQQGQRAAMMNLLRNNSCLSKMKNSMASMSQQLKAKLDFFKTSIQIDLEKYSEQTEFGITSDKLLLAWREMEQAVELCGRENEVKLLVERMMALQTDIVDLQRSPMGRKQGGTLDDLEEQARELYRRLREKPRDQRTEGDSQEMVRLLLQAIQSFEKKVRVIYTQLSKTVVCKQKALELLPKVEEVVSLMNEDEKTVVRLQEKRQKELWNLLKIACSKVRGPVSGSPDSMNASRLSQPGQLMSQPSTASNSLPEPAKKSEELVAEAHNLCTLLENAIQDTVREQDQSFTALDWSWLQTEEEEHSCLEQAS", "test": "In vitro IKK assay: 32P incorporation into GST-IκB", "assay_type": "biochemical", "conditions": "30 min at 30°C", "in_short": "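Activated recombinant IKKβ (40 ng) in MOPS buffer (pH 7.0) preincubated with test compound for 30 min at room temperature. Mg-ATP mix (100 μM ATP), purified GST-IκBα (5 μg) and [γ-32P]ATP (0.5 μCi) added, then 30 min at 30°C. Reaction stopped by boiling in SDS sample buffer. Samples run on 12.5% SDS-PAGE with Coomassie staining. Read by autoradiography and scintillation counting of excised bands. Controls lacked enzyme or compound.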"}, "A549 cells": {"test_system": "A549 cells", "test": "Clonogenic assay", "assay_type": "cell-based, Human", "conditions": "9 day incubation", "in_short": "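A549 cells seeded at 200 cells/well and incubated overnight, then exposed to test compound or DMSO vehicle. Medium and compound replaced every 3 days, for 9 days in total. Cells fixed in 10% TCA for 30 min at 4°C, water-washed, SRB-stained and rinsed with 1% acetic acid. Plates scanned, colonies counted and normalized to DMSO control.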"}, "NF-κB": {"test_system": "NF-κB", "test": "NF-κB translocation assay", "assay_type": "cell-based, Human", "conditions": "A549 cells, TNFα induced"}},
  "data": [
    {"compound": "5-hydroxy-1, 7-bis(4-hydroxy-3-methoxyphenyl)hepta-1, 4, 6-trien-3-one [Curcumin, reference compound]", "values": [
      {"measurement": "block of IκB phosphorylation and degradation (in words)", "setting": "IKK", "value": "block IκB phosphorylation and degradation when high concentrations were used"},
      {"measurement": "effect on IKKβ catalyzed incorporation of 32P into GST-IκB (in words)", "setting": "recombinant IKKβ", "value": "no obvious effect"},
      {"measurement": "concentration with detectable inhibition of colony forming activity", "setting": "A549 cells", "value": 4, "unit": "µM"}
    ]},
    {"compound": "COc1cc(/C=C/C(=O)C(=Cc2cccc(OC)c2OC)C(=O)/C=C/c2ccc(O)c(OC)c2)ccc1O", "note": "[Compound 35, (1E,6E)-4-(2,3-dimethoxybenzylidene)-1,7-bis(4-hydroxy-3-methoxyphenyl)hepta-1,6-diene-3,5-dione]", "values": [
      {"measurement": "block of IκB phosphorylation and degradation (in words)", "setting": "IKK", "value": "potently block the IκB phosphorylation and degradation in a lower concentration"},
      {"measurement": "effect on IKKβ catalyzed incorporation of 32P into GST-IκB (in words)", "setting": "recombinant IKKβ", "value": "dose-dependent inhibition of IKKβ"}
    ]},
    {"compound": "COc1ccc(/C=C/C(=O)C(=Cc2ccc(F)cc2)C(=O)/C=C/c2ccc(OC)c(OC)c2)cc1OC", "note": "[Compound 21, (1E,6E)-1,7-bis(3,4-dimethoxyphenyl)-4-(4-fluorobenzylidene)hepta-1,6-diene-3,5-dione]", "values": [
      {"measurement": "fold greater potency than curcumin in blocking nuclear localization of NF-κB", "setting": "NF-κB", "value": "more than 10 fold"},
      {"measurement": "block of IκB phosphorylation and degradation (in words)", "setting": "IKK", "value": "potently block the IκB phosphorylation and degradation in a lower concentration"},
      {"measurement": "effect on IKKβ catalyzed incorporation of 32P into GST-IκB (in words)", "setting": "recombinant IKKβ", "value": "dose-dependent inhibition of IKKβ"}
    ]},
    {"compound": "COc1cc(C=C(C(=O)/C=C/c2ccc(OC)c(OC)c2)C(=O)/C=C/c2ccc(OC)c(OC)c2)ccc1O", "note": "[Compound 17, (1E,6E)-1,7-bis(3,4-dimethoxyphenyl)-4-(4-hydroxy-3-methoxybenzylidene)hepta-1,6-diene-3,5-dione]", "values": [
      {"measurement": "fold greater potency than curcumin in blocking nuclear localization of NF-κB", "setting": "NF-κB", "value": "more than 10 fold"},
      {"measurement": "block of IκB phosphorylation and degradation (in words)", "setting": "IKK", "value": "potently block the IκB phosphorylation and degradation in a lower concentration"},
      {"measurement": "effect on IKKβ catalyzed incorporation of 32P into GST-IκB (in words)", "setting": "recombinant IKKβ", "value": "dose-dependent inhibition of IKKβ"}
    ]}
  ]
}
